The text below walks through data of publication PMC4123937 (Molecular Pharmaceutics, 2014).

The data set deals with 4T1 mammary tumors. It counts as in vivo, mouse (BALB/c). Particulars: Alexa546-pHLIP i.v., time points 2, 4, 24, 48 h. In outline:
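Female BALB/c mice, s.c. 4T1 cells (8 × 10^5 cells/0.1 mL) in right flank; used at ~6 mm tumor diameter. Single tail-vein dose of 5 nmol (100 μL of 50 μM) Alexa546-labeled peptide in PBS. Necropsy at 2, 4, 24, 48 h; excised tumor, muscle, kidney, liver imaged immediately; mean fluorescence intensity quantified. Six mice per construct.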

Turning to ACDDQNPWRAYLDLLFPTDTLLLDLLW [Var3], the “Time postinjection of maximal renal fluorescence signal” value (kidney) was 24 h.
ACEEQNPWARYLEWLFPTETLLLEL [Var7]: the “Time postinjection of maximum fluorescence signal in tumor” value (4T1 tumor) stood at 4 h.
